System: MS2 coat protein
Assay: apparent Kd, MS2 coat protein; higher = weaker binding; RNA-MaP array; theophylline 2 mM where present
Outline: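 The titrant was SNAP-549-labelled MS2 coat protein, run from 0.7 or 1.5 nM in doubling steps to 3 µM. It was applied to designs transcribed by stalled E. coli RNA polymerase on Illumina sequencing-chip clusters, without ligand first and then with constant ligand, in 100 mM Tris-HCl pH 7.5, 80 mM KCl, 4 mM MgCl2, BSA, DTT, yeast tRNA and Tween-20. The apparent Kd is the median of filtered per-cluster binding-curve fits, with green signal normalised to red-channel RNA signal and control-cluster median Fmax.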

[1] = designed as: OFF switch for theophylline, no ligand
[2] = ligand present: theophylline, designed as: OFF switch for theophylline
[3] = designed as: ON switch for theophylline, no ligand
[4] = ligand present: theophylline, designed as: ON switch for theophylline

Sequence | apparent Kd [1] | apparent Kd [2] | apparent Kd [3] | apparent Kd [4]
AGACAUGAGGAUCACCCAUGUAGCACGGAUACCAGAUCCAGAUGUAUCCCUUGGCAGCUGUGGUACAGCGUUGCAACGCUCCUAG | 20.7 nM | 28.1 nM |  | 
GUAAAUGUGACGGAUACCAGCGUGUUGUAGAACAUGAGGAUCACCCAUGUAGUGAUCAUGCGCCCUUGGCAGCUGGUAUGUUUGU |  |  | 474 nM | 841 nM
GAACAUGAGGAUCACCCAUGUAAAACAGAUACCAGUGAUAUAAUACACCCUUGGCAGCUGAAGCUGAAUAAUAAUUCCCUCAAGC |  |  | 14.8 nM | 16.4 nM
AGACAUGAGGAUCACCCAUGUAGUACGGAUACCAGAUCCAGAUGUAUCCCUUGGCAGCUGUGGUACAGCGUUACAUCGCUCCUAG | 15.1 nM | 19.4 nM |  | 
ACGACGCAUAGUGAUACCAGCACAACAUGAGGAUCACCCAUGUCACUUAUGUAGUAAUAAUGCCCUUGGCAGCACUAUGCGUCAG |  |  | 55.2 nM | 65.6 nM
GAUGAAGUAACUGAUACCAGUGUACUGACAUGAGGAUCACCCAUGUUGGGUUUUGUUGUACACCCUUGGCAGCAGAAUCUUUAUC | 52.3 nM | 84.9 nM |  | 
ACAUGAAGAACAGCGGUGGGCGCGCUCGAUACCAGUACUUUAAAAUACCCUUGGCAGCGACAUGAGGAUCACCCAUGUGAGAUGA | 15.3 nM | 28.6 nM |  | 
UCUUUCUAUGUAGAUACCAGCAUGUUAUAUUUCUAAUGACAUGAGGAUCACCCAUGUAAAUGCCCUUGGCAGCUGCGUUUUCUUU |  |  | 16.9 nM | 13.2 nM
ACGACAUGAGGAUCACCCAUGUAAGGUGAUACCAGACGAAGUAAUGUCCCUUGGCAGCACAAGCAUAGUUGCGAUUAUUGUACGA |  |  | 438 nM | 158 nM
ACAUGAAGAACAGCGGUGGGCGCGCUCGAUACCAGUACUUUGAUUUACCCUUGGCAGCGACAUGAGGAUCACCCAUGUGAGAUGA | 18 nM | 27.6 nM |  | 
AGCGACAUGCGUGAUACCAGCUACAUGAGGAUCACCCAUGUAAGUAGGAAACUACUGUGUAGCCCUUGGCAGCACAGUGCAUGUC | 9.48 nM | 26.6 nM |  | 
AAACAUGAGGAUCACCCAUGUUCAAUAGAUACCAGUGAUACGGUGCACCCUUGGCAGCUGUUGCUGAGUGAUGGUUCCCUCGGUA |  |  | 29 nM | 37.3 nM
ACCUACACGGAAACGUGUAGAAGUAAUGAUACCAGCAUGGAAACAUGCCCUUGGCAGCGUUACAUGAGGAUCACCCAUGUAUGUU | 14.8 nM | 32.4 nM |  | 
AUCUGUAUGUUUUCGUGUUUUAUUACAGAUACCAGACUAUACGUUGUCCCUUGGCAGCUGGAUGACAUGAGGAUCACCCAUGUUG | 33.5 nM | 36.6 nM |  | 
AGACAUGAGGAUCACCCAUGUAGUAUGGAUACCAGAUCCAGAUUUAUCCCUUGGCAGCUGUGGUACAGCGUUGGAUCGCUCCUAG | 26.5 nM |  |  | 
UAUAAAAUAACAGAUACCAGCGUGUUAUAAAACAUGAGGAUCACCCAUGUAGUGAUCAAGCGCCCUUGGCAGCUGGUAUUUUAUA |  |  | 101 nM | 126 nM
CAUACUUUAGUAUGUUAUGUGGACAGUGAUACCAGAUACGAAAGUAUCCCUUGGCAGCACAACAUGAGGAUCACCCAUGUAAUUU |  |  | 26.1 nM | 15.6 nM
ACAUGAGGAUCACCCAUGUGCCGAGUUGAUACCAGACCCGCACUAGUCCCUUGGCAGCAACUACGUGUGGGACACCCAUGUUAAG | 54.4 nM | 71.3 nM |  | 
UUUGAUAGGACAGAUACCAGCGUGUUGUUGAACAUGAGGAUCACCCAUGUAGUGAUCAGGCGCCCUUGGCAGCUGGUUUGUUAGG |  |  | 416 nM | 347 nM
AGCACACAUCCUGAUACCAGAGACAUGAGGAUCACCCAUGUCCGAUCGUCCUGCCUCAGACUCCCUUGGCAGCAGGAUGUGUGCU | 13.1 nM | 32.4 nM |  | 
UGUUUUGUGAUGGAUACCAGCAGAGAAAACGUUUAUCCUAACAUGAGGAUCACCCAUGUAUGCCCUUGGCAGCUGUUGUGGGAUA | 29.7 nM | 34.1 nM |  | 
UUACAUGAGGAUCACCCAUGUCAUAAUGAUACCAGAUAGUUGAUGAUCCCUUGGCAGCAUAGUACCUAGACAUGUGAGUCAUAGG |  |  | 113 nM | 132 nM
UGGGCAUACAUGAGGAUCACCCAUGUAGAUACCAGCACUAGCCUGUGCCCUUGGCAGCUAACCGGGUCGAGAACUUAGUGCUCCU | 11.8 nM | 52.7 nM |  | 
CUGCCAUGCAGAGAUACCAGUGAGCUCAAAACAUGAGGAUCACCCAUGUAAAUUGCCGAUCACCCUUGGCAGCUCUGCAUGGCAG |  |  | 9.78 nM | 7.84 nM
AAAACACAUGAGGAUCACCCAUGUCGUGAUACCAGUCAACAUGAGGACCCUUGGCAGCAUAAAAUGGGUAACAUGAGGAUAACCC | 89.6 nM | 146 nM |  | 
UAUAUAAUAACAGAUACCAGCGUGUUAUAAAACAUGAGGAUCACCCAUGUAGUGAUCAAGCGCCCUUGGCAGCUGGUAUUAUAUA |  |  | 72.2 nM | 146 nM
GCGAUACGUACUGAUACCAGAGACAUGAGGAUCACCCAUGUCCCAUGAUCAUACCUCAGACUCCCUUGGCAGCAGGAUAAGUGAG | 11.2 nM | 18.3 nM |  | 
AGUGUUGUAACUGAUACCAGACCUUUGCUUAUACAUGAGGAUCACCCAUGUAAAAUGGCGGUCCCUUGGCAGCAGAGAAGACGCA |  |  | 40.1 nM | 12.2 nM
CCGCCCACGAAUGAUACCAGCUAAAAUCAUGUACCAGACACAUGAGGAUCACCCAUGUAAAGCCCUUGGCAGCGUACGCCACCCG | 23.5 nM | 26.4 nM |  | 

Reference: the EternaBench riboswitch data
